According to ChEMBL document CHEMBL1131177, “A novel class of orally active non-peptide bradykinin B2 receptor antagonists. 4. Discovery of novel frameworks mimicking the active conformation” (J Med Chem, 1998):

Key:
B2 bradykinin receptor [1] = biological target: T1, B2 bradykinin receptor (Cavia porcellus, UniProt O70526); assay: Inhibition of the specific binding of [3H]BK to Bradykinin receptor B2 in guinea pig ileum membrane preparations; assay type: cell membranes
T1 sequence (O70526 whole entry): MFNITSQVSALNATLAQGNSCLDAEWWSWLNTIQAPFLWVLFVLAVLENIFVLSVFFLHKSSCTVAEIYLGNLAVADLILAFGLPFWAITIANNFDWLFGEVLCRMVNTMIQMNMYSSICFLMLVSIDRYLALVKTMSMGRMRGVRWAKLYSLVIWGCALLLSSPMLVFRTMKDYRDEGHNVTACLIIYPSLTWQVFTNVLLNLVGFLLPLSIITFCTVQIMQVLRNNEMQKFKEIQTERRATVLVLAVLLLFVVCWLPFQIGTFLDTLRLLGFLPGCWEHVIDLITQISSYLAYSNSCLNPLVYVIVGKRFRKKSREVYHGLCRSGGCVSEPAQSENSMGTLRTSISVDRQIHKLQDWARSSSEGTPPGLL
Method in brief: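 Male Hartley guinea pig ileum membranes (100000g pellet) at 0.2 mg protein/mL in pH 6.8 TES buffer with phenanthroline, bacitracin, DTT, captopril, BSA. Incubated with 0.06 nM [3H]BK plus varying compound concentrations, 60 min, room temperature. Filtration harvest, scintillation counting. Nonspecific binding defined with 1 µM unlabeled BK. IC50 as mean of at least three determinations.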

B2 bradykinin receptor [2] = biological target: T2, B2 bradykinin receptor (Homo sapiens, UniProt P30411); assay: Inhibition of the specific binding of [3H]BK to human recombinant Bradykinin receptor B2 expressed in CHO cells.; assay type: cell-based
T2 sequence (P30411 whole entry): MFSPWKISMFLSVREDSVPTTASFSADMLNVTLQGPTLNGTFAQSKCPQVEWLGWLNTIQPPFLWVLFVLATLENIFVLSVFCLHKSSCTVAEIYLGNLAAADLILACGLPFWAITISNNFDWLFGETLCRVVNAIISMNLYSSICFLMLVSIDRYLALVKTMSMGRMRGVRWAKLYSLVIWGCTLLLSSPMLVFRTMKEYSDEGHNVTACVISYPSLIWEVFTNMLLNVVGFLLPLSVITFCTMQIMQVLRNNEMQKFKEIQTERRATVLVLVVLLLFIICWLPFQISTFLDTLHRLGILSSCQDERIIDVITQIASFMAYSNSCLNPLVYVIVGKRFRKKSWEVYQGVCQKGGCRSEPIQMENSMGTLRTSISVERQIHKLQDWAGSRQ
Method in brief: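 Intact CHO (dhfr-) cells stably expressing human B2, seeded at 3.0 × 10^4 cells/well and cultured 1 day. Incubated with 1.0 nM [3H]BK and compound, 2 h at 4 °C, in HEPES/N-methyl-D-glucamine buffer pH 7.2 with bacitracin, enalaprilat, BSA. Cells solubilized in SDS/NaOH for scintillation counting. Nonspecific binding defined with 1 µM BK. Run three times.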

Cavia porcellus = assay: Antagonistic activity in inhibiting BK-induced bronchoconstriction in guinea pigs by oral administration at 1 mg/kg dose.; assay type: functional
Method in brief: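 Male Hartley guinea pigs (470-750 g), fasted overnight, anesthetized with pentobarbital 30 mg/kg ip, ventilated 10 mL/kg at 60 breaths/min; alcuronium 0.5 mg/kg iv, propranolol 10 mg/kg sc. BK 5 µg/kg iv; peak rise in insufflation pressure (modified Konzett–Rössler). Compound in 0.5% methylcellulose given via esophageal cannula; BK repeated 30 min later. % inhibition vs vehicle group; n = 3-4/dose.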

Compound | IC50 (B2 bradykinin receptor [1]) [nM] | IC50 (B2 bradykinin receptor [2]) [nM] | inhibition in vivo at 1 mg/kg (Cavia porcellus) [%]
CC(=O)Nc1ccc(/C=C/C(=O)NCc2cccn2-c2ccc(Cl)c(COc3cccc4ccc(C)nc34)c2Cl)cn1 | 0.56 | 0.37 | 82.1
CNC(=O)c1ccc(/C=C/C(=O)NCc2ccccc2-c2ccc(C)c(COc3cccc4ccc(C)nc34)c2C)cc1 | – | 2.6 | –
CNC(=O)c1ccc(/C=C/C(=O)NCc2cccn2-c2ccc(Cl)c(COc3cccc4ccc(C)nc34)c2Cl)cc1 | 0.64 | 0.26 | 67.9
CNC(=O)c1ccc(/C=C/C(=O)Nc2cccc(-c3ccc(C)c(COc4cccc5ccc(C)nc45)c3C)c2)cc1 | 94 | > 10000 | –
Cc1ccc2cccc(OCc3c(Cl)ccc(N(C)C(=O)CNC(=O)/C=C/c4ccc(N5CCCC5=O)cc4)c3Cl)c2n1 | 0.55 | 3.2 | 85.3
CNC(=O)c1ccc(/C=C/C(=O)NCC(=O)N(C)c2ccc(Cl)c(COc3cccc4ccc(C)nc34)c2)cc1 | 5.1 | 110 | –
CNC(=O)c1ccc(/C=C/C(=O)NCC(=O)N(C)c2ccc(OC)c(COc3cccc4ccc(C)nc34)c2OC)cc1 | 17 | 210 | –

Continued, in another order:

IC50 (B2 bradykinin receptor [1]) [nM] | IC50 (B2 bradykinin receptor [2]) [nM] | Compound | inhibition in vivo at 1 mg/kg (Cavia porcellus) [%]
0.58 | 0.41 | Cc1ccc2cccc(OCc3c(Cl)ccc(-n4cccc4CNC(=O)/C=C/c4ccc(N5CCCC5=O)cc4)c3Cl)c2n1 | 36
280 | 4200 | CC(=O)Nc1ccc(/C=C/C(=O)NCC(=O)Nc2ccc(Cl)c(COc3cccc4ccc(C)nc34)c2Cl)cn1 | –
17 | 14 | CNC(=O)c1ccc(/C=C/C(=O)NC/C=C\c2ccc(Cl)c(COc3cccc4ccc(C)nc34)c2Cl)cc1 | –
220 | 710 | CNC(=O)c1ccc(/C=C/C(=O)NCC=Cc2ccc(Cl)c(COc3cccc4ccc(C)nc34)c2Cl)cc1 | –
0.76 | 0.51 | Cc1ccc2cccc(OCc3c(Cl)ccc(N(C)C(=O)CNC(=O)/C=C/c4ccc(/C=C/c5ccncc5)nc4)c3Cl)c2n1 | 87.3
2.8 | 5.8 | CNC(=O)c1ccc(/C=C/C(=O)NCc2sccc2-c2ccc(C)c(COc3cccc4ccc(C)nc34)c2C)cc1 | –
17 | 150 | CNC(=O)c1ccc(/C=C/C(=O)NCC(=O)N(C)c2cccc(COc3cccc4ccc(C)nc34)c2C)cc1 | –
